The values below come from paper PMC8725320 (Biochimica et biophysica acta. Bioenergetics, 2021).

The subject of one experiment is Creatine Kinase. Type of experiment: biochemical, mouse. The conditions noted are these: 10 mM phosphocreatine, 20 μM AP5A, mean. An outline of the steps:
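Creatine kinase pathway in isolated mouse tissue mitochondria. Started by adding 10 mM phosphocreatine, with 20 μM AP5A to block AK. Run at 25°C in pH 7.0 medium with 100 mM KCl, 50 mM MOPS, 5 mM MgCl2, 10 mM phosphate, D-luciferin and luciferase. ADP at eight concentrations from 0 to 125 μM. Luminescence read each minute over 7–10 min against ATP standard curves; at least duplicate.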

For another experiment, the target named is Adenylate Kinase (Mus musculus, UniProt Q9WTP6). Type of experiment: biochemical.
In experiment [1] the test system is Oxidative Phosphorylation. As to the kind of experiment: Polarography. Type of experiment: biochemical. The conditions noted are these: mouse skeletal muscle mitochondria, five preparations, creatine kinase clamp, 5 mM ATP, 37°C. An outline of the steps: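 Mouse skeletal muscle mitochondria from five preparations, resuspended in mannitol-sucrose buffer, oxidised 10 mM glutamate + 10 mM succinate at 37°C. O2 consumption was recorded continuously. Steady-state ADP was clamped over a range by varying the phosphocreatine/creatine ratio, with 5 mM ATP and saturating creatine kinase. K0.5 was expressed as total ADP and as ADP3−.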

For experiment [2], the system named is Oxidative Phosphorylation. Type of experiment: biochemical. The conditions noted are these: human skeletal muscle mitochondria, glutamate + succinate, 20 μM AP5A, mean. The essentials: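 Isolated human skeletal muscle mitochondria, diluted in mannitol–sucrose buffer. Firefly luciferase ATP-accumulation assay at 25°C in KCl/MOPS medium at pH 7.0 with 5 mM MgCl2, 10 mM phosphate, glucose, EGTA, DTT and 0.2 g% BSA, plus 20 μM AP5A. ADP at eight levels from 0 to 125 μM (ΣADP). Started with 10 mM glutamate + 10 mM succinate. RLU read per minute over 7–10 min; at least duplicate.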

The test system of experiment [3] is Oxidative Phosphorylation. Type of experiment: biochemical, mouse. The essentials: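 Mouse liver, kidney, heart and skeletal muscle mitochondria were isolated and diluted in mannitol–sucrose buffer. Run at 25°C in KCl/MOPS medium at pH 7.0 with 5 mM MgCl2, 10 mM phosphate, 20 μM AP5A, luciferin and luciferase. Eight ADP levels from 0 to 125 μM; start with 10 mM glutamate + 10 mM succinate. Luminescence read each minute for 7–10 min against ATP standards; at least duplicate. ADP3− computed from ΣADP.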

Experiment [4] relates to Oxidative Phosphorylation. The conditions noted are these: cited from earlier work.
Experiment [5] concerns the target adenine nucleotide translocase (ANT). Conditions: read-out: ANT-ADP dissociation constant, KdADP^3−; free ion ADP^3−; cited from earlier work.
The target is the same in experiment [6]. As to the kind of experiment: Carboxyatractyloside titration of OxPhos with Easson-Stedman analysis. The conditions noted are these: read-out: CAT-ANT Kd; human skeletal muscle mitochondria; Easson-Stedman equation; low [ADP] 6.25 and/or 12.5 μM; n=27. Type of experiment: biochemical. The essentials: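 Human skeletal muscle mitochondria, oxidising glutamate + succinate, were mixed with reaction mix containing 20 μM AP5A, one ADP level (6.25, 12.5 or 25 μM) and one of eight CAT levels (0–5.0 nM). After 5 min for binding, substrate was added to start the reaction. ATP output was followed by luciferase light at 25°C, at least in duplicate. The Easson-Steadman equation gave Kd and ANT concentration.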

[7] abbreviates: mouse skeletal muscle mitochondria.
The mark [8] stands for this setting: mouse heart mitochondria, no AP5A, mean.
The mark [9] stands for this setting: mouse kidney mitochondria, no AP5A, mean.
The mark [10] stands for this setting: mouse skeletal muscle mitochondria, no AP5A, mean.
The mark [11] stands for this setting: mouse heart mitochondria, glutamate + succinate, 20 μM AP5A, mean.
The mark [12] stands for this setting: mouse kidney mitochondria, glutamate + succinate, 20 μM AP5A, mean.
Where [13] appears, read: mouse liver mitochondria, glutamate + succinate, 20 μM AP5A, mean.
The mark [14] stands for this setting: mouse skeletal muscle mitochondria, glutamate + succinate, 20 μM AP5A, mean.

“And” between values parts separate entries of the source, which are not always exact repeats. Equal entries are not always repeated. Where two headings read alike, the source gives them in different places.

For `Nc1ncnc2c1ncn2[C@@H]1O[C@H](COP(=O)(O)OP(=O)(O)O)[C@@H](O)[C@H]1O` [ADP], the “K0.5ADP, Creatine Kinase, Heart” value in the experiment with Creatine Kinase (mouse heart mitochondria, 25°C, pH 7.0) stood at 24.4 µM. Besides, in the experiment with Creatine Kinase (mouse heart mitochondria), the “Vmax, Creatine Kinase, Heart” value stood at 273.9 nmol ATP min^−1 mg^−1 and the “nH (Hill exponent), Creatine Kinase, Heart” value turned out to be 1.00. For the same molecule, the “K0.5ADP, Creatine Kinase, Kidney” value in the experiment with Creatine Kinase (mouse kidney mitochondria, 25°C, pH 7.0) came out at 37.8 µM. Also, in the experiment with Creatine Kinase (mouse kidney mitochondria), the “Vmax, Creatine Kinase, Kidney” value is listed as 28.7 nmol ATP min^−1 mg^−1 and the “nH (Hill exponent), Creatine Kinase, Kidney” value was determined as 1.00. In addition, in the experiment with Creatine Kinase (mouse skeletal muscle mitochondria, 25°C, pH 7.0), the “K0.5ADP, Creatine Kinase, Muscle” value is 36.3 µM. Further, in the experiment on Creatine Kinase (setting [7]), the “Vmax, Creatine Kinase, Muscle” value stood at 944.2 nmol ATP min^−1 mg^−1 and the “nH (Hill exponent), Creatine Kinase, Muscle” value is 1.07. The “K0.5ADP, Adenylate Kinase, Heart” value at Adenylate Kinase (mouse heart mitochondria, no AP5A, 25°C, pH 7.0, mean) was 54.9 µM. Moreover, at Adenylate Kinase (setting [8]), the “Vmax, Adenylate Kinase, Heart” value is 30.2 nmol ATP min^−1 mg^−1 and the “nH (Hill exponent), Adenylate Kinase, Heart” value is given as 1.85. Further, the “K0.5ADP, Adenylate Kinase, Kidney” value on Adenylate Kinase (mouse kidney mitochondria, no AP5A, 25°C, pH 7.0, mean) was 64.3 µM. In addition, at Adenylate Kinase (setting [9]), the “Vmax, Adenylate Kinase, Kidney” value was 102.3 nmol ATP min^−1 mg^−1 and the “nH (Hill exponent), Adenylate Kinase, Kidney” value turned out to be 1.74. Further, the “K0.5ADP, Adenylate Kinase, Liver” value on Adenylate Kinase (mouse liver mitochondria, no AP5A, 25°C, pH 7.0, mean) amounted to 84.0 µM. The “nH (Hill exponent), Adenylate Kinase, Liver” value at Adenylate Kinase (mouse liver mitochondria, no AP5A, mean) was found to be 1.53. In addition, the “K0.5ADP, Adenylate Kinase, Muscle” value at Adenylate Kinase (mouse skeletal muscle mitochondria, no AP5A, 25°C, pH 7.0, mean) was found to be 78.0 µM. For the same molecule, at Adenylate Kinase (setting [10]), the “Vmax, Adenylate Kinase, Muscle” value came out at 25.7 nmol ATP min^−1 mg^−1 and the “nH (Hill exponent), Adenylate Kinase, Muscle” value stood at 1.68. Moreover, the “K0.5ADP^3−, Polarography” value in experiment [1] (free ion ADP^3−) is 4.4 ± 0.4 µM and 4.4 µM. Further, the “K0.5ADP (ΣADP), Polarography” value in experiment [1] (glutamate + succinate) was 13.1 ± 1.3 µM and 13.1 µM. In experiment [2], the Vmax turned out to be 251.9 nmol/min/mg and the nH was determined as 1.16. Moreover, in experiment [2] (ΣADP), the K0.5ADP was 11.1 ± 0.8 µM and 11.1 µM. Besides, the “K0.5ADP^3− for OxPhos, heart” value in experiment [3] (mouse heart mitochondria, free ion ADP^3− calculated from ΣADP) is 1.9 μM and ~ 1.9 μM. Besides, in experiment [3] (setting [11]), the “Vmax, Oxidative Phosphorylation, Heart” value came out at 242.4 nmol ATP min^−1 mg^−1 and the “nH (Hill exponent), Oxidative Phosphorylation, Heart” value is recorded as 1.35. Moreover, the “K0.5ADP^3− for OxPhos, kidney” value in experiment [3] (mouse kidney mitochondria, free ion ADP^3− calculated from ΣADP) is 1.9 μM and ~ 1.9 μM. Besides, in experiment [3] (setting [12]), the “Vmax, Oxidative Phosphorylation, Kidney” value worked out at 109.9 nmol ATP min^−1 mg^−1 and the “nH (Hill exponent), Oxidative Phosphorylation, Kidney” value turned out to be 1.45. Besides, in experiment [3] (mouse liver mitochondria, glutamate + succinate 10 mM + 10 mM, 20 μM AP5A, 25°C, pH 7.0, ΣADP, mean), the “K0.5ADP, Oxidative Phosphorylation, Liver” value stood at 22.3 µM. Besides, in experiment [3] (setting [13]), the “Vmax, Oxidative Phosphorylation, Liver” value is 59.9 nmol ATP min^−1 mg^−1 and the “nH (Hill exponent), Oxidative Phosphorylation, Liver” value is given as 1.33. Besides, in experiment [3] (mouse skeletal muscle mitochondria, same five preparations, 25°C, free ion ADP^3−), the “K0.5ADP^3−, Luciferase” value is 1.9 ± 0.1 μM and 1.9 ^* μM. The “K0.5ADP (ΣADP), Luciferase” value in experiment [3] (mouse skeletal muscle mitochondria, same five preparations, 25°C, glutamate + succinate) was 11.9 ± 0.6 µM and 11.9 µM. Further, in experiment [3] (mouse skeletal muscle mitochondria, free ion ADP^3− calculated from ΣADP), the “K0.5ADP^3− for OxPhos, skeletal muscle” value is 1.9 μM and ~ 1.9 μM. The “K0.5ADP, Oxidative Phosphorylation, Muscle” value in experiment [3] (mouse skeletal muscle mitochondria, glutamate + succinate, 20 μM AP5A, 25°C, pH 7.0, ΣADP, mean) is 11.9 µM. In addition, in experiment [3] (setting [14]), the “Vmax, Oxidative Phosphorylation, Muscle” value was 553.5 nmol ATP min^−1 mg^−1 and the “nH (Hill exponent), Oxidative Phosphorylation, Muscle” value amounted to 1.19. The “Hill exponent, nH, in vivo” value in experiment [4] (in vivo OxPhos vs [ADP], sigmoidal relationship) is around 2.0. In addition, the “OxPhos K0.5ADP in vivo” value in experiment [4] (intact contracting mammalian skeletal muscle, 31P-MRS) is 20 to 40 µM. Moreover, the Kd in experiment [5] was around 4000 nM.

With `Nc1ncnc2c1ncn2[C@@H]1O[C@H](COP(=O)(O)OP(=O)(O)OP(=O)(O)OP(=O)(O)OP(=O)(O)OC[C@H]2O[C@@H](n3cnc4c(N)ncnc43)[C@H](O)[C@@H]2O)[C@@H](O)[C@H]1O` [AP5A, diadenosine pentaphosphate, reference compound], the “AK activity in the presence of AP5A” value on Adenylate Kinase (AP5A present at 20 μM, Figure S-8a, S-8b) is “not detectable”.

Take `C=C1[C@@H]2CC[C@H]3[C@]4(C)C[C@H](O[C@@H]5O[C@H](CO)[C@@H](OS(=O)(=O)O)[C@H](OS(=O)(=O)O)[C@H]5OC(=O)CC(C)C)CC(C(=O)O)(C(=O)O)[C@H]4CC[C@]3(C2)[C@H]1O` [CAT, Carboxyatractyloside]: the Kd in experiment [6] is 0.048 ± 0.002 nM.
